Experimental data published in PMC3581696 (The Journal of General Physiology, 2013).
“And” between values parts separate entries of the source, which are not always exact repeats. Identical values can stand only once.

Assays:
[1] = biological target: T1, purified C-linker/CNBHD of mEAG1 channels (Mus musculus, UniProt Q60603); test: Tryptophan-to-flavonoid FRET binding assay; settings: 100 µM flavonoid; 4 µM protein
T1 sequence (Q60603 505-702): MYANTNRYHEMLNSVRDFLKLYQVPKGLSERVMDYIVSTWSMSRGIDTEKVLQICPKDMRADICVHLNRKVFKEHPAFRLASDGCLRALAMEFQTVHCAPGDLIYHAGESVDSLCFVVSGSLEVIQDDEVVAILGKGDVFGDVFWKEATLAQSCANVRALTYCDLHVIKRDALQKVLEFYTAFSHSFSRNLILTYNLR

[2] = biological target: T2, mEAG1 Δ821–989 channels (Mus musculus, UniProt Q60603); test: Inside-out patch-clamp of post-CNBHD deletion mutant channels; assay type: cell-based; settings: with 30 µM fisetin
T2 sequence (Q60603 1-820): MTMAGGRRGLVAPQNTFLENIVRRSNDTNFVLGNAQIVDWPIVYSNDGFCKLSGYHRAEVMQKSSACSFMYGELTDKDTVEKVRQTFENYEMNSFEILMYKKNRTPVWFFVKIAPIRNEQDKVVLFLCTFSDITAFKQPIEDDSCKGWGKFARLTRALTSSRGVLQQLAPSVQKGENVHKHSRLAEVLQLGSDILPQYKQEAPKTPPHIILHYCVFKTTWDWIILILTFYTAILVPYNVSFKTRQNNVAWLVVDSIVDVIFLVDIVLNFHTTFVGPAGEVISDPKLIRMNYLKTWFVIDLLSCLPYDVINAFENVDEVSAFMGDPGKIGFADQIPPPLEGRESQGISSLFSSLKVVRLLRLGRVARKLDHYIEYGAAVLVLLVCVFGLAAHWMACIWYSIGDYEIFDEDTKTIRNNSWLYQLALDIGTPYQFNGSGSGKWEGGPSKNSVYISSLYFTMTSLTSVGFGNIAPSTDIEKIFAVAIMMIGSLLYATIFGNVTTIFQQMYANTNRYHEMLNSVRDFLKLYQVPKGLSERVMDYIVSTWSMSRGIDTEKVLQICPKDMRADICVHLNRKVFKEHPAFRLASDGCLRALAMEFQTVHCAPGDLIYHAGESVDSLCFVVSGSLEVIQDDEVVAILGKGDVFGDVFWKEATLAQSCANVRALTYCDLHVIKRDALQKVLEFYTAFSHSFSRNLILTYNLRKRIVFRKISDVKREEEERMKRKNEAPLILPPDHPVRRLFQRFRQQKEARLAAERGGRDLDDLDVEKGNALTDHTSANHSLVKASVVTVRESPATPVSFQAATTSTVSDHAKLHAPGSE
Summary of the method: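 mEAG1 mutant cRNA was injected into defolliculated Xenopus oocytes, and the vitelline membrane was removed. Inside-out patches were bathed in symmetric 130 mM KCl, 10 mM HEPES, 0.2 mM EDTA, pH 7.2, holding at −100 mV. Steps of 0.1 s from −140 to +50 mV (10-mV increments) were followed by −120 mV tails, without or with 30 µM flavonoid. Peak tails were normalized and Boltzmann-fitted. Deactivation time constant came from single-exponential fits of the −120 mV tail after +50 mV; two-tailed t test.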

[3] = biological target: T3, wild-type CNBHD from mEAG1 (Mus musculus, UniProt Q60603); test: Fisetin fluorescence anisotropy binding assay, wild-type CNBHD; settings: Kd (apparent affinity), 5 µM fisetin, fit with Eq. 7
T3 sequence (Q60603 552-724): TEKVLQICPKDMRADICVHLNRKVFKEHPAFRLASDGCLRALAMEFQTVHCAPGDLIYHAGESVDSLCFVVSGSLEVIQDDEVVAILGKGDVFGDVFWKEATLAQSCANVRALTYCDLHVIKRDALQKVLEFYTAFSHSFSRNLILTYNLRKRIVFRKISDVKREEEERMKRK

O=c1c(O)c(-c2ccc(O)c(O)c2)oc2cc(O)ccc12 [Fisetin, 2-(3,4-dihydroxyphenyl)-3,7-dihydroxychromen-4-one]
decrease of peak fluorescence intensity of the C-linker/CNBHD at 341 nm [1]: 27% | rate (time constant) of deactivation ([2]; at −120 mV, 3.4 ± 0.7 ms without, n = 4): 6.7 ± 2.2 ms | time constant of deactivation (tail currents of Fig. 5 F) ([2]; tail at −120 mV after step to +50 mV, 5.2 ms without): 13.4 ms | V1/2 (Boltzmann fit of the averaged conductance–voltage relationship) ([2]; −31.9 mV without, Fig. 5 E): −50.6 mV | V1/2 of the conductance–voltage relationship ([2]; −36.4 ± 2.5 mV without, n = 4): −51.1 ± 6.0 mV | Kd [3]: 111 µM and ≥ 111 µM
